Laboratory results: PubChem BioAssay AID602148 (NMMLSC, 2011)
Calls of active or inactive are those of the source.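 Rule for the calls: active = a drop over time in fluorescent ligand binding to the VLA-4 integrin, graded weak or strong, level 1 or 2; inactive = no binding drop, level 0.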

tested on: U937 deltaST FPR, LDV-FITC VLA-4 binding, flow cytometry; test: GTPase hits reducing LDV-FITC binding to VLA-4 – U937 deltaST FPR cells, flow cytometry, mechanism study for Ras-related GTPase inhibitor project (AID 602148); conditions: at 50 µM; stronger effect = higher value
Procedure, shortened: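 System: deltaST-FPR-expressing U937 cells; measure: LDV-FITC binding decline over time, graded none, weak, strong; controls: unlabeled LDV excess as nonspecific control; schedule: flow acquisition 1024 s at 37 °C, compounds after plateau; measured by: flow cytometry, mean channel fluorescence of bound LDV-FITC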

VLA-4 affinity decrease level (0-2) | SMILES
0 (inactive) | CC(C)(C)C1Cc2c(sc(NC(=S)NC(=O)c3ccccc3)c2C(=O)O)CO1 (stereo not drawn)
2 | CC1(C)Cc2c(sc(NC(=S)NC(=O)c3cccc(Br)c3)c2C(=O)O)CO1
0 (inactive) | Cc1cccc(C(=O)NC(=S)Nc2sc3c(c2C(=O)O)CC(C)(C)OC3)c1
0 (inactive) | CC1(C)Cc2c(sc(NC(=S)NC(=O)c3cccs3)c2C(=O)O)CO1
0 (inactive) | CC1(C)Cc2c(sc(NC(=S)NC(=O)c3ccco3)c2C(=O)O)CO1
1 | COc1ccc(C(=O)NC(=S)Nc2sc3c(c2C(=O)O)CC(C)(C)OC3)cc1
2 | COc1cccc(C(=O)NC(=S)Nc2sc3c(c2C(=O)O)CC(C)(C)OC3)c1
2 | CC1(C)Cc2c(sc(NC(=S)NC(=O)c3ccccc3Br)c2C(=O)O)CO1
0 (inactive) | Cc1ccccc1C(=O)NC(=S)Nc1sc2c(c1C(=O)O)CC(C)(C)OC2
1 | CC1(C)Cc2c(sc(NC(=S)NC(=O)c3cccc(F)c3)c2C(=O)O)CO1
0 (inactive) | CCC1(C)Cc2c(sc(NC(=S)NC(=O)c3ccccc3)c2C(=O)O)CO1 (stereo not drawn)
0 (inactive) | CC1(C)Cc2c(sc(NC(=S)NC(=O)c3ccc(F)cc3)c2C(=O)O)CO1
0 (inactive) | CC1(C)Cc2c(sc(NC(=S)NC(=O)c3ccccc3F)c2C(=O)O)CO1
1 | COc1ccccc1C(=O)NC(=S)Nc1sc2c(c1C(=O)O)CC(C)(C)OC2
2 | CC1(C)Cc2c(sc(NC(=S)NC(=O)c3ccc(Br)cc3)c2C(=O)O)CO1
1 | CC1(C)Cc2c(sc(NC(=S)NC(=O)C3CCCCC3)c2C(=O)O)CO1
0 (inactive) | O=C(NC(=S)Nc1sc2c(c1C(=O)O)CC1(CCCC1)OC2)c1ccccc1
0 (inactive) | Cc1ccc(C(=O)NC(=S)Nc2sc3c(c2C(=O)O)CC(C)(C)OC3)cc1
